In ChEMBL document CHEMBL2380295, “Structure-activity studies on the side chain of a simplified analog of aplysiatoxin (aplog-1) with anti-proliferative activity” (Bioorg Med Chem, 2013):
Values belong to the molecule of their own block, whether it stands above or below them.

What was measured:
[1] = test system: Human gammaherpesvirus 4; experiment: Induction of EBV-early antigen expressed in human Raji cells at 10^-7 M after 48 hrs by immunofluorescence assay relative to control; assay type: organism-based; conditions: human gammaherpesvirus 4, raji, 0.1 µM
Method in brief: (§1)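 Raji B-lymphoblastoid cells (5 × 10^5/mL) in RPMI 1640 with 10% FBS, with 4 mM sodium n-butyrate as synergist and test compound at 10^-7 or 10^-6 M (final DMSO 0.4%). Incubated 48 h at 37 °C under 5% CO2. Smears were stained by indirect immunofluorescence using NPC patient serum and FITC anti-human IgG. At least 500 cells counted; % EA-positive recorded; n = 3, SEM.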

[2] = test system: NCI-H460; experiment: Growth inhibition of human NCI-H460 cells after 48 hrs by sulforhodamine B assay; assay type: functional; conditions: NCI-H460, 48 h
Method in brief: (§2)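 Yamori 39-line human cancer panel, NCI method with modifications. Cells plated in RPMI 1640 plus 5% FBS, attached overnight, then exposed 48 h to compound at 10^-8, 10^-7, 10^-6, 10^-5 and 10^-4 M. Sulforhodamine B staining read at 525 nm; % growth = 100[(T−T0)/(C−T0)] from duplicate-point averages, with T0 the time-zero absorbance. GI50 is the concentration giving 50.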

[3] = test system: KM12; experiment: Growth inhibition of human KM12 cells after 48 hrs by sulforhodamine B assay; assay type: functional; conditions: KM12, 48 h; method in brief: as §2
[4] = test system: MDA-MB-231; experiment: Growth inhibition of human MDA-MB-231 cells after 48 hrs by sulforhodamine B assay; assay type: functional; conditions: MDA-MB-231, 48 h; method in brief: as §2
[5] = test system: NCI-H23; experiment: Growth inhibition of human NCI-H23 cells after 48 hrs by sulforhodamine B assay; assay type: functional; conditions: NCI-H23, 48 h; method in brief: as §2
[6] = Growth inhibition of human HCC2998 cells after 48 hrs by sulforhodamine B assay; assay type: functional; conditions: HCC 2998, 48 h; method in brief: as §2
[7] = target: T1, Protein kinase C delta type (Homo sapiens, UniProt Q05655); experiment: Inhibition of [3H]PDBu binding to PKCdelta-C1B domain peptide (unknown origin)
T1 sequence (Q05655 whole entry, the tested form may be a part): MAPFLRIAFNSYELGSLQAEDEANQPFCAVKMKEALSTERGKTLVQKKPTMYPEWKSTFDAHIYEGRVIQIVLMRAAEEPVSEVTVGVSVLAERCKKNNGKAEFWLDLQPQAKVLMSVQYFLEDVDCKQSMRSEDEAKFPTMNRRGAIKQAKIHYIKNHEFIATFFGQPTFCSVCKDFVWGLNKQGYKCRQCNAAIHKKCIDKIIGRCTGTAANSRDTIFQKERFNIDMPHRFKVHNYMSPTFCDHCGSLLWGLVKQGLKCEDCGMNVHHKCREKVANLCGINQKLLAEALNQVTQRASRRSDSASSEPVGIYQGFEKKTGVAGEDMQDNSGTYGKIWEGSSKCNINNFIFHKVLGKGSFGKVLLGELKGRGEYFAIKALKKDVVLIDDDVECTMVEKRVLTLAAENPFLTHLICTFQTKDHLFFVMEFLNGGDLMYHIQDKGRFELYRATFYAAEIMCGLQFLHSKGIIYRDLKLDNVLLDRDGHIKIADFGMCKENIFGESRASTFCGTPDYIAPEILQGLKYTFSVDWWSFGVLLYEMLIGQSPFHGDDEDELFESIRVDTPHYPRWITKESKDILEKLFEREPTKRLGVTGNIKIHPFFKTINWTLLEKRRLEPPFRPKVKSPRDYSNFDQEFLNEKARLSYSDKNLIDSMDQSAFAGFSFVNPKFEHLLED
Method in brief: (§3)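 Competitive [3H]PDBu binding used 14 or 40 nM PKCδ C1 peptide and 20 nM [3H]PDBu (19.6 Ci/mmol), in 50 mM Tris-maleate (pH 7.4 at 4 °C) with 50 µg/mL phosphatidylserine, 3 mg/mL bovine γ-globulin and varied inhibitor concentrations. IC50 was taken as 50% inhibition of specific binding. Ki was derived by the Sharkey–Blumberg method.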

[8] = test system: MKN-74; experiment: Growth inhibition of human MKN74 cells after 48 hrs by sulforhodamine B assay; assay type: functional; conditions: MKN-74, 48 h; method in brief: as §2
[9] = Growth inhibition of human HBC4 cells after 48 hrs by sulforhodamine B assay; assay type: functional; conditions: HBC4, 48 h; method in brief: as §2
[10] = test system: SF-268; experiment: Growth inhibition of human SF268 cells after 48 hrs by sulforhodamine B assay; assay type: functional; conditions: SF-268, 48 h; method in brief: as §2
[11] = Cytotoxicity against human Raji cells assessed as cell viability at 10^-6 M; assay type: cell-based; conditions: read-out: Activity
[12] = test system: DMS-273; experiment: Growth inhibition of human DMS273 cells after 48 hrs by sulforhodamine B assay; assay type: functional; conditions: DMS-273, 48 h; method in brief: as §2
[13] = test system: A549; experiment: Growth inhibition of human A549 cells after 48 hrs by sulforhodamine B assay; assay type: functional; conditions: A549, 48 h; method in brief: as §2
[14] = Growth inhibition of human RXF631L cells after 48 hrs by sulforhodamine B assay; assay type: functional; conditions: RXF 631, 48 h; method in brief: as §2
[15] = test system: SK-OV-3; experiment: Growth inhibition of human SKOV3 cells after 48 hrs by sulforhodamine B assay; assay type: functional; conditions: SK-OV-3, 48 h; method in brief: as §2
[16] = target: T1, Protein kinase C delta type; experiment: Inhibition of [3H]PDBu binding to PKCdelta-C1A domain peptide (unknown origin); method in brief: as §3
[17] = test system: MCF7; experiment: Growth inhibition of human MCF7 cells after 48 hrs by sulforhodamine B assay; assay type: functional; conditions: MCF7, 48 h; method in brief: as §2
[18] = test system: U-251; experiment: Growth inhibition of human U251 cells after 48 hrs by sulforhodamine B assay; assay type: functional; conditions: U-251, 48 h; method in brief: as §2
[19] = test system: HCT-116; experiment: Growth inhibition of human HCT116 cells after 48 hrs by sulforhodamine B assay; assay type: functional; conditions: HCT-116, 48 h; method in brief: as §2
[20] = test system: SNB-78; experiment: Growth inhibition of human SNB78 cells after 48 hrs by sulforhodamine B assay; assay type: functional; conditions: SNB-78, 48 h; method in brief: as §2
[21] = Cytotoxicity against human Raji cells assessed as cell viability at 10^-7 M; assay type: cell-based; conditions: read-out: Activity
[22] = test system: OVCAR-8; experiment: Growth inhibition of human OVCAR8 cells after 48 hrs by sulforhodamine B assay; assay type: functional; conditions: OVCAR-8, 48 h; method in brief: as §2
[23] = test system: SF-539; experiment: Growth inhibition of human SF539 cells after 48 hrs by sulforhodamine B assay; assay type: functional; conditions: SF-539, 48 h; method in brief: as §2
[24] = test system: HT-29; experiment: Growth inhibition of human HT-29 cells after 48 hrs by sulforhodamine B assay; assay type: functional; conditions: HT-29, 48 h; method in brief: as §2
[25] = Octanol-water partition coefficient, log P of the compound by HPLC analysis; assay type: physicochemical
Method in brief: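 log P was estimated from HPLC retention, with column dead time measured using unretained formamide.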

[26] = Growth inhibition of human MKN1 cells after 48 hrs by sulforhodamine B assay; assay type: functional; conditions: MKN-1, 48 h; method in brief: as §2
[27] = test system: SF-295; experiment: Growth inhibition of human SF295 cells after 48 hrs by sulforhodamine B assay; assay type: functional; conditions: SF-295, 48 h; method in brief: as §2
[28] = test system: NCI-H226; experiment: Growth inhibition of human NCI-H226 cells after 48 hrs by sulforhodamine B assay; assay type: functional; conditions: NCI-H226, 48 h; method in brief: as §2
[29] = Growth inhibition of human HBC5 cells after 48 hrs by sulforhodamine B assay; assay type: functional; conditions: HBC5, 48 h; method in brief: as §2
[30] = test system: LOX IMVI; experiment: Growth inhibition of human LOXIMVI cells after 48 hrs by sulforhodamine B assay; assay type: functional; method in brief: as §2
[31] = test system: OVCAR-3; experiment: Growth inhibition of human OVCAR3 cells after 48 hrs by sulforhodamine B assay; assay type: functional; conditions: OVCAR-3, 48 h; method in brief: as §2
[32] = test system: DU-145; experiment: Growth inhibition of human DU145 cells after 48 hrs by sulforhodamine B assay; assay type: functional; conditions: DU-145, 48 h; method in brief: as §2
[33] = test system: OVCAR-5; experiment: Growth inhibition of human OVCAR5 cells after 48 hrs by sulforhodamine B assay; assay type: functional; conditions: OVCAR-5, 48 h; method in brief: as §2
[34] = test system: St-4; experiment: Growth inhibition of human St-4 cells after 48 hrs by sulforhodamine B assay; assay type: functional; conditions: St-4, 48 h; method in brief: as §2
[35] = test system: MKN-7; experiment: Growth inhibition of human MKN7 cells after 48 hrs by sulforhodamine B assay; assay type: functional; conditions: MKN-7, 48 h; method in brief: as §2
[36] = test system: DMS-114; experiment: Growth inhibition of human DMS114 cells after 48 hrs by sulforhodamine B assay; assay type: functional; conditions: DMS-114, 48 h; method in brief: as §2
[37] = Growth inhibition of human BSY1 cells after 48 hrs by sulforhodamine B assay; assay type: functional; conditions: BSY-1, 48 h; method in brief: as §2
[38] = test system: HCT-15; experiment: Growth inhibition of human HCT15 cells after 48 hrs by sulforhodamine B assay; assay type: functional; conditions: HCT-15, 48 h; method in brief: as §2
[39] = test system: Human gammaherpesvirus 4; experiment: Induction of EBV-early antigen expressed in human Raji cells at 10^-6 M after 48 hrs by immunofluorescence assay relative to control; assay type: organism-based; conditions: human gammaherpesvirus 4, raji, 1 µM; method in brief: as §1
[40] = test system: NCI-H522; experiment: Growth inhibition of human NCI-H522 cells after 48 hrs by sulforhodamine B assay; assay type: functional; conditions: NCI-H522, 48 h; method in brief: as §2
[41] = test system: MKN-28; experiment: Growth inhibition of human MKN28 cells after 48 hrs by sulforhodamine B assay; assay type: functional; conditions: MKN-28, 48 h; method in brief: as §2
[42] = test system: MKN-45; experiment: Growth inhibition of human MKN45 cells after 48 hrs by sulforhodamine B assay; assay type: functional; conditions: MKN-45, 48 h; method in brief: as §2
[43] = test system: OVCAR-4; experiment: Growth inhibition of human OVCAR4 cells after 48 hrs by sulforhodamine B assay; assay type: functional; conditions: OVCAR-4, 48 h; method in brief: as §2
[44] = test system: PC-3; experiment: Growth inhibition of human PC3 cells after 48 hrs by sulforhodamine B assay; assay type: functional; conditions: PC-3, 48 h; method in brief: as §2
[45] = test system: ACHN; experiment: Growth inhibition of human ACHN cells after 48 hrs by sulforhodamine B assay; assay type: functional; method in brief: as §2
[46] = test system: SNB-75; experiment: Growth inhibition of human SNB75 cells after 48 hrs by sulforhodamine B assay; assay type: functional; conditions: SNB-75, 48 h; method in brief: as §2

Structure (SMILES): CC1(C)CC[C@@H]2CC(=O)O[C@@H](CO)CC(=O)O[C@@H]3C[C@@H](CCCCc4c(Br)cc(Br)c(O)c4Br)O[C@@]1(C3)O2
Activity [1]: 1.9%
GI50 [2]: 3.24 µM
GI50 [3]: 16.6 µM
GI50 [4]: 12 µM
GI50 [5]: 14.1 µM
GI50 [6]: 7.59 µM
Ki [7]: 0.0069 µM
GI50 [8]: 21.9 µM
GI50 [9]: 0.871 µM
GI50 [10]: 20.9 µM
viability at 1 µM [11]: 40%
GI50 [12]: 18.2 µM
GI50 [13]: 12.6 µM
GI50 [14]: 21.9 µM
GI50 [15]: 32.4 µM
Ki [16]: 0.079 µM
GI50 [17]: 19.5 µM
GI50 [18]: 16.2 µM
GI50 [19]: 17.8 µM
GI50 [20]: 47.9 µM
viability at 0.1 µM [21]: 40%
GI50 [22]: 17.4 µM
GI50 [23]: 13.5 µM
GI50 [24]: 16.6 µM
logP [25]: 5.5
GI50 [26]: 14.8 µM
GI50 [27]: 13.2 µM
GI50 [28]: 16.2 µM
GI50 [29]: 22.9 µM
GI50 [30]: 11.7 µM
GI50 [31]: 15.5 µM
GI50 [32]: 17 µM
GI50 [33]: 18.6 µM
GI50 [34]: 3.09 µM
GI50 [35]: 20.9 µM
GI50 [36]: 25.7 µM
GI50 [37]: 21.4 µM
GI50 [38]: 18.2 µM
Activity [39]: 1.9%
GI50 [40]: 20.4 µM
GI50 [41]: 18.2 µM
GI50 [42]: 11.5 µM
GI50 [43]: 20.9 µM
GI50 [44]: 13.2 µM
GI50 [45]: 16.2 µM
GI50 [46]: 26.3 µM

logP [25]: 4.8
Structure (SMILES): CC1(C)CC[C@@H]2CC(=O)O[C@@H](CO)CC(=O)O[C@@H]3C[C@@H](CCCCc4ccccc4)O[C@@]1(C3)O2
